Compounds with a hit are over-represented: about 3.5% of the library has one in this group of screens.
MITF act – activators of MITF-driven TRPM1 promoter reporter, primary screen, cell-based, SK-MEL-5, luciferase, single point; actives 0.75% (n = 300,000); activation, % at 12.5 µM; SK-MEL-5 TRPM1-promoter luciferase, 24 h; % of positive control, neutral wells = 0;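 active = mean activation of at least 80% with every replicate also reaching 80%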;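 note: 0% = neutral control wells and 100% = parthenolide positive control wells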
ERAP1 inh – human ERAP1 aminopeptidase inhibitors, primary screen, biochemical, single point, plate reader | Endoplasmic reticulum aminopeptidase 1 (Homo sapiens), Q9NZ08 | recombinant ERAP1, Leu-AMC fluorescence, 60 min | inhibition, % at 10.7 µM | actives 0.15% (n = 340,000) | AID 652197, 2013;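 active = mean replicate inhibition of at least 30%, or all replicates individually reaching that 30% level; inactive = mean below 30% and not every replicate reaching it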;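 note: 0% = neutral control wells and 100% = L-leucinethiol positive control wells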
Wnt bcat act – Wnt/beta-catenin pathway activators, primary screen, cell-based, plate reader, single point. Wnt/beta-catenin reporter cell assay, activator. actives 1.2% (n = 300,000). AID 743398, 2014. activation, % at 9.35 µM; in the data active = activation above about 30%, passing the limit was not always enough;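 note: 0% = neutral control wells and 100% = positive control wells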
Cneo AK release – Cryptococcus neoformans cell lysis inducers, primary screen, AK release luminescence, single concentration; actives 0.2% (n = 360,000); C. neoformans lysis, adenylate kinase release luminescence, 4 h; normalised: neutral wells 0, clomiphene wells 100; lysis activity, % at 15 µM;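 active = mean lysis activity across replicates of at least 80%, whatever share of replicates individually reach that level; inactive = mean lysis activity below 80%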
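Assay system: C. neoformans cells. Amount: yeast cell density of 5 × 10^6 cells/mL. Technique: AK luminescence. Buffer or medium: YPD. Times: static 4 h at 37 °C with compound, 1 h detection. Dosing: single-point compound dose. Read-out: lysis from increased AK signal.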
HIV Env fusion – inhibitors of HIV-1 Env-driven cell-cell fusion, primary screen, HeLa-JRFL effector, CEM21 target cells, luciferase. inhibition, % at 12.3 µM. actives 1.1% (n = 360,000);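 active = mean replicate inhibition score of at least 50 and every replicate individually at or above 50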;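 note: 0% = plate neutral controls and 100% = maraviroc near 300 nM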
esBAF inh – Bmi1 luciferase reporter increase in mESCs, primary screen, esBAF inhibitor project, mouse ES cells, Bmi1 luciferase knock-in, single point | 24 h; 100% = twice the neutral-well signal | reporter increase, % at 12.5 µM | actives 2% (n = 350,000); in the data active = activation above about 40%;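 note: 0% = median of the plate's neutral control wells and 100% = double that signal; a rise in the Bmi1 reporter signal indicates esBAF inhibition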
* = called active by the depositor; nt = not tested or not shown; [ ] = remark or other dose.

SMILES | MITF act | ERAP1 inh | Wnt bcat act | Cneo AK release | HIV Env fusion | esBAF inh
O=C(CCc1ccccc1)Nc1sc2c(c1C(=O)O)CCCC2 | nt | 4.1 | -1.8 | 0.4 | 1.8 | nt
C[C@@H](NC(=O)C[C@@H]1C[C@H]2c3cc(NC(=O)C4CCOCC4)ccc3O[C@H]2[C@@H](CO)O1)c1ccccc1 | nt | -2.1 | nt | -11.6 | 9.2[16.7 µM] | -2.2
O=C(C[C@H]1CC[C@@H](NC(=O)CCN2CCCCC2)[C@@H](CO)O1)NCc1ccc(Cl)c(Cl)c1 | nt | -3.5 | nt | 1.0 | -10.8[16.7 µM] | -0.8
CCC(=O)NCCc1nc2cc(NC(=O)c3ccc(F)cc3)ccc2n1C | 93.3* | -7.5 | 28.7 | -4.9 | -21.7 | 39.2
Fc1ccc2cc(CCO[C@H]3CCCCO3)ncc2c1 | 40.0 | -2.8 | 32.2* | -1.2 | -53.2 | -28.5
CN1CCN(c2ccc(NC(=O)CSc3ccccc3)cc2F)CC1 | nt | nt | 38.2* | -6.7 | -109.7 | -3.0
CCCCc1nnc(NC(=O)c2oc3ccccc3c2C)s1 | 36.6 | 2.6 | 3.5 | nt | nt | 62.7*
Cc1ccc(C)c(NC(=S)c2ccccn2)c1 | 12.8 | nt | 36.3* | 11.8 | -50.7 | 46.4*
O=C(Nc1ccccc1F)c1cccc(C(=O)Nc2ccccc2F)c1 | 11.3 | 0.6 | 2.3 | nt | -1.5 | nt
COc1cccc(OCCSc2nc(N)cc(N)n2)c1 | nt | nt | nt | 0.2 | nt | 54.5*
O=C(O)Cn1c(SCc2ccccc2)nc2ccccc21 | 1.5 | nt | 1.1 | -0.6 | nt | -5.1
C[C@H]1CN([C@@H](C)CO)C(=O)Cc2cc(NC(=O)c3ccncc3)ccc2O[C@H]1CN(C)Cc1ccc(Cl)c(Cl)c1 | nt | -1.7 | nt | 4.1 | 4.7[16.7 µM] | 7.3
O=C(Cc1cccnc1)N1CC2(C1)[C@H](c1ccccc1)[C@@H](CO)N2C(=O)C1CCCCC1 | nt | -0.2 | nt | nt | nt | nt
C[C@@H]1CN([C@@H](C)CO)C(=O)Cc2cc(NC(=O)Nc3ccc(F)cc3)ccc2O[C@H]1CN(C)Cc1ccc(C(F)(F)F)cc1 | nt | 3.0 | nt | nt | 69.0*[16.7 µM] | -1.9
CCC1(c2ccc(F)cc2)NC(=O)N(CC(=O)NC2CC2)C1=O (centres undefined) | 0.4 | 2.7 | 30.9* | -1.6 | nt | nt
CCn1c(O)c(C=NC2CCCC2)sc1=S | 35.6 | nt | 18.5 | -0.4 | -46.3 | 44.6*
Cc1noc(C)c1NC(=O)Nc1ccc2c(c1)C(=O)N([C@H](C)CO)C[C@@H](C)[C@@H](CN(C)S(=O)(=O)c1ccccc1)O2 | nt | nt | nt | nt | 15.1[16.7 µM] | 0.5
CCC(=O)N(C)C[C@@H]1Oc2cc(C#Cc3ccccn3)ccc2S(=O)(=O)N([C@H](C)CO)C[C@@H]1C | nt | -1.2 | nt | -12.3 | -11.2[16.7 µM] | 1.5
CO[C@@H]1CN(C)C(=O)c2ccc(NC(C)=O)cc2OC[C@@H](C)N(C(=O)Nc2ccccc2F)C[C@H]1C | nt | -4.1 | nt | -6.1 | nt | 3.4
COc1ccc(/C=N/NC(=O)c2cccc([N+](=O)[O-])c2)cc1O | 0.3 | 0.7 | 19.5 | nt | -5.7 | nt
C=CCNc1nc(C(=O)OC(C)C(=O)c2ccc(C)cc2)cs1 (centres undefined) | 28.6 | 0.8 | 22.0 | -0.6 | -37.9 | 56.8*
CCCOC1CCCN(C(=O)c2ccc3oc(C(C)C)nc3c2)C1 (centres undefined) | 18.6 | -5.9 | -1.5 | 3.2 | -19.2 | 43.8*
CCN(CC)CCCN(C(=O)c1cccs1)c1nc(-c2ccc(OC)cc2)cs1 | nt | nt | nt | -0.3 | nt | -5.7
NC(CCc1ccccc1)c1csc(Nc2ccccn2)n1 (centres undefined) | nt | 0.1 | 0.9 | 2.2 | 84.8* | nt

Screening results as filed in PubChem.
